Drawing on ChEMBL document CHEMBL4513216, “Probing the Open Global Health Chemical Diversity Library for Multistage-Active Starting Points for Next-Generation Antimalarials” (ACS Infect Dis, 2020), this text covers cytotoxicity for 96 molecules.

Structures are written as SMILES.

The nature of the series: Toxicity liver stage against HepG2, at 10uM. The note with it: human, HepG2-A16-CD81EGFP cells; read-out: INHIBITION
Further details: test concentration 10 uM, cell line HepG2-A16-CD81EGFP. The format is cell-based. The gist of the method:
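Uninfected HepG2-A16-CD81EGFP cells, 3 × 10^3 per well, 1536-well, plated on prespotted compound at 10 μM final, parasite-free screening media added to match infected plates; puromycin 10 μM positive, DMSO 0.5% negative; run in parallel with 48 h PbLuc assay at 37 °C, 5% CO2; viability by CellTiter-Glo luminescence, normalized to controls.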
`Cc1ccc(CNC(=O)C2CCN(C(=O)c3ccco3)CC2)n1C`: the cytotoxicity at 10 µM was found to be 2.46%.

As to `c1ccc(O[C@H]2COCCN(Cc3c[nH]c4ccccc34)C2)cc1`, the cytotoxicity at 10 µM is -0.347%.

As to `Cc1cc(C(=O)N2CCOC[C@H](Oc3cccnc3)C2)c(C(F)(F)F)o1`, the cytotoxicity at 10 µM stood at 3.11%.

In the case of `COCCOc1ccnc(-c2noc([C@@H]3CCCN3C3CCC3)n2)c1`, the cytotoxicity at 10 µM is -8.46%.

For the molecule `CSc1ccc(C(=O)N2CC(=O)N(Cc3ccccc3)CC(O)C2)cc1` (stereo unspecified), the cytotoxicity at 10 µM is -0.426%.

Consider `O=C(NCC1(O)CCc2ccccc21)Nc1ccc2c(c1)OCO2` (stereo unspecified), for which the cytotoxicity at 10 µM is -11.2%.

Consider `CCN1C(=O)C[C@@H]2[C@@H]1CCN2S(=O)(=O)c1ccc(OC)cc1`, for which the cytotoxicity at 10 µM came to 0.434%.

On to `O=C(C1CCC1)N1C[C@H]2CNC[C@H]2C1`, for which the cytotoxicity at 10 µM was -4.1%.

On to `CCCS(=O)(=O)N1CCOC2(CCCN(c3ncc(F)cn3)C2)C1` (stereo unspecified), for which the cytotoxicity at 10 µM turned out to be 8.22%.

As to `CCOC[C@@H]1CC[C@H]2[C@H](CCN2C(=O)c2cnccn2)O1`, the cytotoxicity at 10 µM was -10.6%.

Regarding `CC(=O)N1CC[C@@H]2CN(Cc3cccc(Cl)c3)S(=O)(=O)[C@@H]2CC1`, the cytotoxicity at 10 µM was -10.8%.

In the case of `O=C(C1CCC1)N1CCC2(COCc3cnc(-c4cccnc4)nc32)C1` (stereo unspecified), the cytotoxicity at 10 µM was 3.5%.

Turning to `Cc1c(Cl)cccc1NC(=O)Cn1cc(C(=O)O)ccc1=O`, the cytotoxicity at 10 µM is -5.21%.

As for `COc1cccc(-n2ccc3nc(N4CCCC4)ncc3c2=O)c1`, the cytotoxicity at 10 µM came to 5.92%.

`O=C(NCCCN1CCOCC1)c1ccn(COc2ccc(F)cc2)n1`: the cytotoxicity at 10 µM came to 7.16%.

As for `Cc1cc(C(=O)N[C@@H]2CCC[C@@H](N3CCOCC3)[C@@H]2O)no1`, the cytotoxicity at 10 µM was -1.61%.

Take `CC1CCc2n[nH]c(C(=O)NCCCc3ccccn3)c2C1` (stereo unspecified): the cytotoxicity at 10 µM is -24.3%.

Take `CCC(=O)N(CC(N)=O)Cc1cccc(Oc2ccccc2)c1`: the cytotoxicity at 10 µM worked out at 9.66%.

Regarding `COC(=O)[C@H](C)NC(=O)Cc1c(C)nc2cc(=O)[nH]n2c1C`, the cytotoxicity at 10 µM is -1.51%.

In the case of `CCNC(=O)c1ccc(NC(=O)N(C)Cc2cc(C)on2)cc1`, the cytotoxicity at 10 µM was -4.22%.

For the molecule `Cc1ccc(=O)n(Cc2csc(N(C)C3CC3)n2)n1`, the cytotoxicity at 10 µM was 4.09%.

Regarding `COCCN1CCC(CNC(=O)CCc2cc(F)ccc2F)C1` (stereo unspecified), the cytotoxicity at 10 µM was -4.05%.

Regarding `Cc1nc(CN2CCCC2C(=O)OCc2ccccc2)oc1C` (stereo unspecified), the cytotoxicity at 10 µM is -1.86%.

On to `O=C(NCC1(c2cccs2)CCCCC1)N1CCOC(CO)C1` (stereo unspecified), for which the cytotoxicity at 10 µM was 0.75%.

With `O=C(c1cnc(-c2ccco2)s1)N1CCOc2ncccc21`, the cytotoxicity at 10 µM came out at 7.48%.

`CNC(=O)NC(=O)C(C)Nc1ccccc1OCCOC` (stereo unspecified): the cytotoxicity at 10 µM is 2.24%.

`COCCOc1ccc(NC(=O)N(C(C)C)C2CC2)cn1`: the cytotoxicity at 10 µM is -9.59%.

Consider `Cc1cccc(CNC(Cn2cncn2)c2ccccc2)c1C` (stereo unspecified), for which the cytotoxicity at 10 µM was -5.23%.

`O=C(CCc1ccco1)NCC1CCCN1c1cccnn1` (stereo unspecified): the cytotoxicity at 10 µM is -10.8%.

Turning to `Cc1c(F)cc(C(=O)NCC(F)(F)F)cc1NCC(=O)N(C)C`, the cytotoxicity at 10 µM came to 10.2%.

In the case of `CC1CCCN(C(=O)Cn2cc(I)cn2)C1` (stereo unspecified), the cytotoxicity at 10 µM turned out to be 0.106%.

Regarding `CCc1ccc(C(=O)Nc2cccc(CN3CCCC3C(N)=O)c2)cc1` (stereo unspecified), the cytotoxicity at 10 µM was -0.268%.

As to `Cc1cc(NC(=O)NC2CCCc3c2cnn3CCO)n(C)n1` (stereo unspecified), the cytotoxicity at 10 µM is -15.7%.

In the case of `COCCn1ccc2cc(NC(=O)COC)ccc21`, the cytotoxicity at 10 µM came out at 0.82%.

On to `Cc1ncc2c(n1)CN(C(C(N)=O)c1ccccc1)CC2` (stereo unspecified), for which the cytotoxicity at 10 µM was 0.66%.

`Cc1nc(C)n(Cc2cccc(NC3CCN(C)C3=O)c2)n1` (stereo unspecified): the cytotoxicity at 10 µM was -0.519%.

For the molecule `N#CCCN(CCC#N)C(=O)CN(C1CC1)C1CCc2ccccc21` (stereo unspecified), the cytotoxicity at 10 µM worked out at 5.92%.

For `Cc1noc(C)c1CSC1CCCN(c2cnn(C)c2)C1=O` (stereo unspecified), the cytotoxicity at 10 µM was 16.8%.

With `O=C1CCC(C(=O)NCCOc2ccccc2-c2ccccc2)CN1` (stereo unspecified), the cytotoxicity at 10 µM stood at 5.47%.

For `CC(C(=O)NC1CCCCC1)N1CCc2[nH]nc(C(F)(F)F)c2C1` (stereo unspecified), the cytotoxicity at 10 µM worked out at 5.15%.

`CN(C)c1nc(CNC(=O)N[C@H](CO)c2ccccc2)cs1`: the cytotoxicity at 10 µM worked out at 11.7%.

For `O=C(NC1CCN(c2ccccc2OC(F)F)C1)c1c[nH]nn1` (stereo unspecified), the cytotoxicity at 10 µM is -2.54%.

On to `CCC1CN(C(=O)c2csc(-c3cnn(C)c3)n2)CCO1` (stereo unspecified), for which the cytotoxicity at 10 µM was -23.2%.

Regarding `Cn1nnnc1SC1CCCN(c2ccccc2Cl)C1=O` (stereo unspecified), the cytotoxicity at 10 µM stood at 3.71%.

`CCc1cnc(N2CCN(Cc3ccno3)CC2)s1`: the cytotoxicity at 10 µM was -2.54%.

As to `CCN(Cc1cnn(C)c1)C(=O)c1cc2ccccc2c(=O)[nH]1`, the cytotoxicity at 10 µM was -7.94%.

`O=C(CCOc1ccccc1F)N1CCC(O)CC1`: the cytotoxicity at 10 µM was -14%.

Regarding `N#Cc1ccc(NCCCOCC2CCOC2)c(F)c1` (stereo unspecified), the cytotoxicity at 10 µM turned out to be 1.1%.

As to `Cc1cnn(CCNCc2ccc(OCC(N)=O)cc2)c1`, the cytotoxicity at 10 µM was -0.86%.

Regarding `CCN(Cc1ccco1)C(=O)NCc1nnc2n1CCC2`, the cytotoxicity at 10 µM is -10.3%.

For the molecule `O=C(c1cc(Cl)c2c(c1)OCO2)N1CCN(c2nccs2)CC1`, the cytotoxicity at 10 µM was -3.6%.

Take `O=C(Cc1c[nH]c2ccccc12)N1CCN(C(=O)c2ccoc2)CC1`: the cytotoxicity at 10 µM was -2.15%.

With `CN(Cc1nnc(C2CC2)n1C)C1CCN(CCc2cccs2)C1` (stereo unspecified), the cytotoxicity at 10 µM is -8.71%.

On to `CC(C)c1nc(CN(C)C2CCN(Cc3nc(C4CC4)no3)C2)no1` (stereo unspecified), for which the cytotoxicity at 10 µM is -9.37%.

For the molecule `CCCOc1cc(C)ccc1NC(=O)NCCC(=O)N(C)C`, the cytotoxicity at 10 µM is -13.9%.

In the case of `CC(=O)N1CCC2(CC1)C(=O)N(C)c1ccc(F)cc12`, the cytotoxicity at 10 µM was -116%.

Take `COCC(=O)N1CC[C@H]2C[C@H](c3nc(C)no3)O[C@@H]2C1`: the cytotoxicity at 10 µM was -76.1%.

For `CCCNC(=O)N1CCCC2(CCC(=O)N(CCc3c[nH]cn3)C2)C1` (stereo unspecified), the cytotoxicity at 10 µM came out at 2.67%.

On to `CCNC(=O)[C@@H]1C[C@H](n2cc(CC3CCCCC3)nn2)CN1`, for which the cytotoxicity at 10 µM turned out to be 1.06%.

For the molecule `CCCc1cnc(C)nc1NCCc1nc(C)cc(=O)[nH]1`, the cytotoxicity at 10 µM is -5.1%.

Take `CC(C)Oc1cccc(F)c1C(C(=O)O)N1CCCC1` (stereo unspecified): the cytotoxicity at 10 µM was -3.33%.

Turning to `O=C(NC1CC1)C1CNCCN1C(=O)CCOc1ccccc1` (stereo unspecified), the cytotoxicity at 10 µM was determined as 2.08%.

In the case of `O=C(c1ccc(-c2nc[nH]n2)cc1)N1CCOC(C(F)(F)F)C1` (stereo unspecified), the cytotoxicity at 10 µM is -2.35%.

Take `CC(C)C[C@@H](N)C(=O)N(C)Cc1csc(C(C)C)n1`: the cytotoxicity at 10 µM was -127%.

Consider `COc1ccc(N2CCN(C(=O)CCn3nccc3C)CC2(C)C)cc1`, for which the cytotoxicity at 10 µM stood at 57.1%.

Turning to `CCCNc1ncc(CN2CCC3(CCNC(=O)CC3)CC2)cn1`, the cytotoxicity at 10 µM was -166%.

Turning to `COc1ccc(C(C(=O)O)N2CCC(Cn3cccn3)CC2)c(OC)n1` (stereo unspecified), the cytotoxicity at 10 µM is -9.46%.

With `CCc1ncc(CN2CCC(Oc3ccccc3OC)CC2)cn1`, the cytotoxicity at 10 µM was -8.17%.

Take `COc1cc(N2CCCC(c3nccn3CCN(C)C)C2)nc(N)n1` (stereo unspecified): the cytotoxicity at 10 µM is -9.6%.

As for `COc1cccc(C)c1C(=O)N1C[C@@H](CN(C)C)[C@@H](CO)C1`, the cytotoxicity at 10 µM is -10.4%.

With `COCCNc1nc(C2CCCC2)nc2c1CCNCC2`, the cytotoxicity at 10 µM was -6.4%.

As to `COC(=O)N1CC(C)=C(C)CN1C(=O)Nc1ccc(Cl)cc1`, the cytotoxicity at 10 µM was -7.97%.

For the molecule `CC(C)c1nn(C)c(N(C)C)c1CNCC(O)c1ccccc1` (stereo unspecified), the cytotoxicity at 10 µM was -1.83%.

With `Cc1nc(-c2ccc(Cl)s2)sc1C(=O)NC(C)(C)C(N)=O`, the cytotoxicity at 10 µM is -3.04%.

`CC(C)(C)n1cc(C(=O)N2CCN(Cc3cccnc3)CC2)cn1`: the cytotoxicity at 10 µM was -7.51%.

On to `CCc1nccn1C1CCCN(C(=O)c2ccc(NC3CC3)nc2)C1` (stereo unspecified), for which the cytotoxicity at 10 µM is -11.3%.

For `CCn1cnnc1CNC(=O)N(C)C(C)c1cccs1` (stereo unspecified), the cytotoxicity at 10 µM is -15.9%.

For the molecule `CS(=O)(=O)NCCCNC(=O)NCc1ccccc1`, the cytotoxicity at 10 µM was -3.54%.

As to `COc1ncccc1CNC(=O)c1cc(C)on1`, the cytotoxicity at 10 µM was -20.2%.

Take `Cc1oc(C)c(C(=O)NCc2cccc(C(N)=O)c2)c1C`: the cytotoxicity at 10 µM is -15.8%.

For `CC(CNCc1ccc(Cl)c(Cl)c1)Oc1ccccn1` (stereo unspecified), the cytotoxicity at 10 µM is -0.291%.

For the molecule `COC(C)(C)C(=O)N1CCC(c2cc(CN(C)C)n(C)n2)CC1`, the cytotoxicity at 10 µM was 0.748%.

In the case of `CN(C)CCn1c(=O)n(C)c(=O)c2ccccc21`, the cytotoxicity at 10 µM is -1.48%.

Turning to `Cc1cccc(CN2C[C@@H]3[C@@H](C(=O)NCC(C)C)CCS(=O)(=O)[C@@H]3C2)c1`, the cytotoxicity at 10 µM was -2.63%.

As to `Cc1ccc2c(c1)CCC2NCc1c(C)nn(CCO)c1C` (stereo unspecified), the cytotoxicity at 10 µM is 11.2%.

For the molecule `COCCN1C[C@H](OCc2csc(C)n2)[C@H]2COC[C@H]21`, the cytotoxicity at 10 µM was -6.08%.

As to `Cc1noc(C)c1CN1C[C@H](OCC2CC2)[C@H]2COC[C@H]21`, the cytotoxicity at 10 µM was -5.78%.

Turning to `CC(C)NCc1nc(-c2ccc3c(c2)OCO3)c[nH]1`, the cytotoxicity at 10 µM was 6.24%.

With `CN(C)C(=O)CN1CC[C@H]2CN(S(C)(=O)=O)C[C@@H]2C1=O`, the cytotoxicity at 10 µM is -13.1%.

On to `O=C1N(Cc2cccnc2)CCC12CCCN(c1ncc(F)cn1)C2` (stereo unspecified), for which the cytotoxicity at 10 µM is -1%.

As for `CN(C)CCOCc1nnc2n1CCN(Cc1ccsc1)C2`, the cytotoxicity at 10 µM was 3.02%.

Take `COc1ccc(-c2n[nH]cc2CNC2CCN(C3CC3)CC2)cc1`: the cytotoxicity at 10 µM was 1.75%.

In the case of `Cc1noc(C)c1CN1CCCC2(CCN(C(=O)NC3CC3)C2)C1` (stereo unspecified), the cytotoxicity at 10 µM amounted to 7.25%.

Turning to `Cc1noc(C)c1CN1CCO[C@H]2CN(C3CCOCC3)C[C@H]21`, the cytotoxicity at 10 µM is -1.41%.

Regarding `CO[C@@H]1CCN(C(=O)Cc2ccsc2)[C@H]1Cc1cccnc1`, the cytotoxicity at 10 µM stood at 6.9%.

As for `CC(C)Cn1cc2nc(N3CCCC(C)C3)[nH]cc-2c1=O` (stereo unspecified), the cytotoxicity at 10 µM stood at 2.22%.
